Measured values collected from several papers.

SMILES | species | sample | route | dose | notes | half-life
CC1(CNc2nc(-c3cccs3)nc(Cl)c2-c2c(F)cc(N)cc2F)COC1 | mouse | plasma | intraperitoneal | 2.5 mg/kg |  | 1.51 h
COC1=CC(c2ccc[nH]2)=N/C1=C\c1cc(Cc2ccc(OC(F)(F)F)cc2)c(C)[nH]1.Cl | male CD-1 mouse | plasma | oral | 40 mg/kg | single dose | 51.9 h
CC(C)C[C@@H]1CCO[C@@H]2[C@H](CN[C@@H]2C(=O)N[C@H]2[C@H]3O[C@H](SCC/C=C\[C@H]2C)[C@H](O)[C@@H](O)[C@H]3O)C1 | mouse | plasma | intravenous | 3 mg/kg | single dose | 4.66 h
NCc1ccc(-c2nn(Cc3ccncc3)c3ccccc23)o1 | male CD-1 mouse | plasma | intraperitoneal | 30 mg/kg |  | 5.69 h
Cc1ncsc1-c1ccc([C@H](CC(=O)N2CC3(C2)CN(c2ccc(C#Cc4ccc(C(=O)N5CCC(n6cc(-c7ccc8c(c7)CCN8C(=O)Cc7cccc(OC(F)(F)F)c7)c7c(N)ncnc76)CC5)cc4)cn2)C3)NC(=O)[C@@H]2C[C@@H](O)CN2C(=O)[C@@H](NC(=O)C2(F)CC2)C(C)(C)C)cc1 | male C57BL/6 mouse | plasma | intravenous | 1 mg/kg |  | 5.9 h
CCOC(=O)c1c(NC(=O)CNC(C)C)sc2c1CCCCC2 | male mouse | plasma | intraperitoneal | 5 mg/kg | single dose | 1.47 h
Cc1cc(-c2ccnc3[nH]cc(F)c23)cc(F)c1[C@@]1(O)[C@H](C)CN(C2CCS(=O)(=O)CC2)C[C@@H]1C | male CD-1 mouse | plasma | oral | 3 mg/kg |  | 2.5 h
CN(C)C(=O)c1cc2cnc(Nc3ccc(-c4ccc5c(=O)cc(N6CCOCC6)oc5c4)cc3)nc2n1C1CCCC1 | BALB/c mouse | plasma | oral | 20 mg/kg |  | 3.3 h
OCc1nc2ccc(NCc3ccc(C(F)(F)F)cc3)cc2[nH]1 | male BALB/c mouse | plasma | oral | 10 mg/kg |  | 3.6 h
OCc1ccc(-c2nn(Cc3ccccc3)c3ccccc23)o1 | male CD-1 mouse | plasma | intravenous | 5 mg/kg |  | 1.39 h
COc1ccc(C[C@H](NC(=O)[C@H](C)NC(=O)CN2CCOCC2)C(=O)N[C@@H](Cc2ccccc2)C(=O)C2(C)CO2)cc1 (stereo in doubt) | mouse | plasma | oral | 20 mg/kg | single dose | 0.7 h
Cc1ccc(C(C)C)cc1Oc1nccc(-c2c(-c3ccc(C(F)(F)F)cc3)ncn2C2CCN(CCO)CC2)n1 | male C57BL/6 mouse | liver | intraperitoneal | 10 mg/kg |  | 3.1 h
Cc1ccc(OCC(=O)N[C@@H](Cc2c[nH]c3ccccc23)C(=O)OC(C)C)cc1 | male Sprague-Dawley mouse | plasma | intravenous | 10 mg/kg |  | 2.2 h
NCc1ccc(-c2nn(Cc3ccccc3)c3ccccc23)o1 | male CD-1 mouse | plasma | intraperitoneal | 30 mg/kg |  | 2.33 h
NCc1cc2c(cc1F)C(=O)N(C1CCC(=O)NC1=O)C2 (stereo not shown) | male CD-1 mouse | plasma | oral | 10 mg/kg |  | 2.3 h
Cc1cc(-c2ccnc3[nH]cc(F)c23)cc(F)c1[C@@]1(O)[C@H](C)CN(C(=O)CN)C[C@@H]1C | male CD-1 mouse | plasma | oral | 3 mg/kg |  | 8.5 h
Cc1[nH]c(C)c(S(=O)(=O)Nc2ccc(C(F)(F)F)c(Cl)c2)c1C(=O)N1CCC(F)(F)C1 | male CD-1 mouse | plasma | intraperitoneal | 40 mg/kg |  | 3.97 h
COc1cccc2c(N3CCC(CCP(=O)(O)O)CC3)ncnc12 | female BALB/c mouse | serum | subcutaneous | 50 mg/kg | tumour-bearing | 1.7 h
COCC(=O)N1CCc2[nH]c3c(Cl)c(Cl)ccc3c2[C@@H]1C | C57BL/6 mouse | blood | oral | 20 mg/kg |  | 4.82 h
O=C1CCC(N2Cc3cc(C4CCN(Cc5ccccc5)CC4)ccc3C2=O)C(=O)N1 (stereo not shown) | male CD-1 mouse | plasma | intravenous | 1 mg/kg |  | 3.28 h
COC1=CC(c2ccc[nH]2)=N/C1=C\c1[nH]c(Cc2ccc(OC(F)(F)F)cc2)cc1Cc1ccc(OC(F)(F)F)cc1 | male CD-1 mouse | plasma | oral | 40 mg/kg | single dose | 9.71 h
Cc1ncsc1-c1ccc([C@H](C)NC(=O)[C@@H]2C[C@@H](O)CN2C(=O)[C@@H](NC(=O)CCCCCCCCCCC(=O)NCCCn2cc(-c3ccc4c(c3)CCN4C(=O)Cc3cccc(OC(F)(F)F)c3)c3c(N)ncnc32)C(C)(C)C)cc1 | mouse | plasma | intravenous | 1 mg/kg |  | 3.3 h
